Results as given in ChEMBL document CHEMBL1629612, “Characterization and sequence analysis of extended-spectrum-{beta}-lactamase-encoding genes from Escherichia coli, Klebsiella pneumoniae, and Proteus mirabilis isolates collected during tigecycline phase 3 clinical trials” (2009).
Values after ≈ are worked out from the molar mass of the structure shown.

Columns and labels:
Type in all cases: functional
Escherichia coli [1] = experiment: Antimicrobial activity against Escherichia coli expressing beta-lactamase AmpC and extended-spectrum beta-lactamase by Etest
In short: (§1)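 Clinical isolates from tigecycline phase 3 trials were received as frozen primary cultures. Serial isolates from one patient were riboprinted, and only the first of identical strains was kept. β-Lactamase genes were assigned by PCR. ESBL confirmation used Etest ESBL strips carrying ceftazidime or cefotaxime, alone and combined with clavulanic acid, following the strip maker's instructions.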

Escherichia coli [2] = experiment: Antimicrobial activity against Escherichia coli expressing beta-lactamase AmpC by Etest; in short: as §1
Klebsiella pneumoniae [3] = experiment: Antimicrobial activity against Klebsiella pneumoniae expressing beta-lactamase CTX by Etest based on multiple determinants
In short: (§2)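 Clinical isolates from tigecycline phase 3 trials were received as frozen primary cultures. Repeat isolates from one patient were riboprinted, and only the first of identical strains was kept. β-lactamase genes were assigned by PCR against control strains, plus isoelectric focusing. ESBL confirmation used Etest ESBL strips carrying ceftazidime or cefotaxime with clavulanic acid, read per the manufacturer's instructions.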

Escherichia coli [4] = experiment: Antimicrobial activity against Escherichia coli expressing beta-lactamase CTX and SHV by Etest; in short: as §1
Escherichia coli [5] = experiment: Antimicrobial activity against Escherichia coli expressing beta-lactamase CTX by Etest based on multiple determinants; in short: as §1
Escherichia coli [6] = experiment: Antimicrobial activity against Escherichia coli extended-spectrum beta-lactamase producing isolate by Etest; in short: as §1
Klebsiella pneumoniae [7] = experiment: Antimicrobial activity against Klebsiella pneumoniae extended-spectrum beta-lactamase producing isolate by Etest; in short: as §2
Proteus mirabilis [8] = experiment: Antimicrobial activity against Proteus mirabilis extended-spectrum beta-lactamase producing isolate by Etest; in short: as §2
Escherichia coli [9] = experiment: Antimicrobial activity against Escherichia coli expressing beta-lactamase SHV by Etest; in short: as §1
Escherichia coli [10] = experiment: Antimicrobial activity against Escherichia coli expressing beta-lactamase CTX by Etest based on single determinant; in short: as §1
Klebsiella pneumoniae [11] = experiment: Antimicrobial activity against Klebsiella pneumoniae expressing beta-lactamase SHV by Etest based on single determinant; in short: as §2
Klebsiella pneumoniae [12] = experiment: Antimicrobial activity against Klebsiella pneumoniae expressing beta-lactamase SHV by Etest based on multiple determinants; in short: as §2
Klebsiella pneumoniae [13] = experiment: Antimicrobial activity against Klebsiella pneumoniae expressing beta-lactamase CTX by Etest based on single determinant; in short: as §2
Klebsiella pneumoniae [14] = experiment: Antimicrobial activity against Klebsiella pneumoniae expressing beta-lactamase SHV and CTX by Etest; in short: as §2
Klebsiella pneumoniae [15] = experiment: Antimicrobial activity against Klebsiella pneumoniae expressing extended-spectrum beta-lactamase and beta-lactamase AmpC by Etest; in short: as §1
Klebsiella pneumoniae [16] = experiment: Antimicrobial activity against Klebsiella pneumoniae expressing beta-lactamase DHA by Etest; in short: as §1
Proteus mirabilis [17] = experiment: Antimicrobial activity against Proteus mirabilis expressing extended-spectrum beta-lactamase by Etest based on single determinant; in short: as §2
Proteus mirabilis [18] = experiment: Antimicrobial activity against Proteus mirabilis expressing extended-spectrum beta-lactamase by Etest based on multiple determinants; in short: as §2
Proteus mirabilis [19] = experiment: Antimicrobial activity against Proteus mirabilis expressing beta-lactamase AmpC by Etest; in short: as §2

SMILES | MIC50 (Escherichia coli [1]) [µg/mL] | MIC90 (Escherichia coli [1]) [µg/mL] | MIC (Escherichia coli [2]) [µg/mL] | MIC50 (Klebsiella pneumoniae [3]) [µg/mL] | MIC90 (Klebsiella pneumoniae [3]) [µg/mL] | MIC50 (Escherichia coli [4]) [µg/mL] | MIC90 (Escherichia coli [4]) [µg/mL] | MIC50 (Escherichia coli [5]) [µg/mL] | MIC90 (Escherichia coli [5]) [µg/mL] | MIC50 (Escherichia coli [6]) [µg/mL] | MIC90 (Escherichia coli [6]) [µg/mL] | MIC50 (Klebsiella pneumoniae [7]) [µg/mL] | MIC90 (Klebsiella pneumoniae [7]) [µg/mL] | MIC50 (Proteus mirabilis [8]) [µg/mL] | MIC90 (Proteus mirabilis [8]) [µg/mL] | MIC (Escherichia coli [9]) [µg/mL] | MIC50 (Escherichia coli [10]) [µg/mL] | MIC90 (Escherichia coli [10]) [µg/mL] | MIC50 (Klebsiella pneumoniae [11]) [µg/mL] | MIC90 (Klebsiella pneumoniae [11]) [µg/mL] | further results
CO/N=C(\C(=O)N[C@@H]1C(=O)N2C(C(=O)O)=C(COC(C)=O)CS[C@H]12)c1csc(N)n1 [CEFOTAXIME] | > 32 | > 32 | 4 (≈ 8.78 µM) | > 32 | > 32 | > 32 | > 32 | > 32 | > 32 | > 32 | > 32 | > 32 | > 32 | 32 (≈ 70.3 µM) | > 32 | 4 (≈ 8.78 µM) | > 32 | > 32 | 16 (≈ 35.1 µM) | > 32 | MIC (Klebsiella pneumoniae [12]): 2 µg/mL (≈ 4.39 µM); MIC50 (Klebsiella pneumoniae [13]): > 32 µg/mL; MIC90 (Klebsiella pneumoniae [13]): > 32 µg/mL; MIC50 (Klebsiella pneumoniae [14]): > 32 µg/mL; MIC90 (Klebsiella pneumoniae [14]): > 32 µg/mL; MIC (Klebsiella pneumoniae [15]): 1 µg/mL (≈ 2.2 µM); MIC (Klebsiella pneumoniae [16]): 2 µg/mL (≈ 4.39 µM); MIC (Proteus mirabilis [17]): 0.25 µg/mL (≈ 0.549 µM); MIC (Proteus mirabilis [18]): 8 µg/mL (≈ 17.6 µM); MIC (Proteus mirabilis [19]): 16 µg/mL (≈ 35.1 µM)
CC(C)(O/N=C(\C(=O)N[C@@H]1C(=O)N2C(C(=O)[O-])=C(C[n+]3ccccc3)CS[C@H]12)c1csc(N)n1)C(=O)O [CEFTAZIDIME] | > 32 | > 32 | 4 (≈ 7.32 µM) | 32 (≈ 58.5 µM) | > 64 | 16 (≈ 29.3 µM) | 64 (≈ 117 µM) | 32 (≈ 58.5 µM) | 64 (≈ 117 µM) | 32 (≈ 58.5 µM) | > 64 | 32 (≈ 58.5 µM) | > 64 | 64 (≈ 117 µM) | > 64 | 16 (≈ 29.3 µM) | 16 (≈ 29.3 µM) | 64 (≈ 117 µM) | 8 (≈ 14.6 µM) | > 64 | MIC (Klebsiella pneumoniae [12]): 16 µg/mL (≈ 29.3 µM); MIC50 (Klebsiella pneumoniae [13]): 32 µg/mL (≈ 58.5 µM); MIC90 (Klebsiella pneumoniae [13]): > 64 µg/mL; MIC50 (Klebsiella pneumoniae [14]): 64 µg/mL (≈ 117 µM); MIC90 (Klebsiella pneumoniae [14]): > 64 µg/mL; MIC (Klebsiella pneumoniae [15]): 4 µg/mL (≈ 7.32 µM); MIC (Klebsiella pneumoniae [16]): 64 µg/mL (≈ 117 µM); MIC (Proteus mirabilis [17]): 2 µg/mL (≈ 3.66 µM); MIC (Proteus mirabilis [18]): 2 µg/mL (≈ 3.66 µM); MIC (Proteus mirabilis [19]): 64 µg/mL (≈ 117 µM)
CO/N=C(\C(=O)N[C@@H]1C(=O)N2C(C(=O)O)=C(CSc3nc(=O)c(O)nn3C)CS[C@H]12)c1csc(N)n1 [CEFTRIAXONE] | > 32 | > 32 | 4 (≈ 7.21 µM) | > 32 | > 32 | > 32 | > 32 | > 32 | > 32 | > 32 | > 32 | > 32 | > 32 | 8 (≈ 14.4 µM) | 32 (≈ 57.7 µM) | 4 (≈ 7.21 µM) | > 32 | > 32 | 8 (≈ 14.4 µM) | > 32 | MIC (Klebsiella pneumoniae [12]): 2 µg/mL (≈ 3.61 µM); MIC50 (Klebsiella pneumoniae [13]): > 32 µg/mL; MIC90 (Klebsiella pneumoniae [13]): > 32 µg/mL; MIC50 (Klebsiella pneumoniae [14]): > 32 µg/mL; MIC90 (Klebsiella pneumoniae [14]): > 32 µg/mL; MIC (Klebsiella pneumoniae [15]): 2 µg/mL (≈ 3.61 µM); MIC (Klebsiella pneumoniae [16]): 1 µg/mL (≈ 1.8 µM); MIC (Proteus mirabilis [17]): 1 µg/mL (≈ 1.8 µM); MIC (Proteus mirabilis [18]): 2 µg/mL (≈ 3.61 µM); MIC (Proteus mirabilis [19]): 8 µg/mL (≈ 14.4 µM)
CN(C)c1ccc(O)c2c1C[C@H]1C[C@H]3[C@H](N(C)C)C(O)=C(C(N)=O)C(=O)[C@@]3(O)C(O)=C1C2=O [MINOCYCLINE] | 4 (≈ 8.74 µM) | > 64 | 1 (≈ 2.19 µM) | 4 (≈ 8.74 µM) | 16 (≈ 35 µM) | 4 (≈ 8.74 µM) | 16 (≈ 35 µM) | 4 (≈ 8.74 µM) | 32 (≈ 69.9 µM) | 4 (≈ 8.74 µM) | 32 (≈ 69.9 µM) | 4 (≈ 8.74 µM) | 64 (≈ 140 µM) | 64 (≈ 140 µM) | > 64 | 2 (≈ 4.37 µM) | 4 (≈ 8.74 µM) | 32 (≈ 69.9 µM) | 4 (≈ 8.74 µM) | 64 (≈ 140 µM) | MIC (Klebsiella pneumoniae [12]): 2 µg/mL (≈ 4.37 µM); MIC50 (Klebsiella pneumoniae [13]): 4 µg/mL (≈ 8.74 µM); MIC90 (Klebsiella pneumoniae [13]): 32 µg/mL (≈ 69.9 µM); MIC50 (Klebsiella pneumoniae [14]): 8 µg/mL (≈ 17.5 µM); MIC90 (Klebsiella pneumoniae [14]): 64 µg/mL (≈ 140 µM); MIC (Klebsiella pneumoniae [15]): 4 µg/mL (≈ 8.74 µM); MIC (Klebsiella pneumoniae [16]): 4 µg/mL (≈ 8.74 µM); MIC (Proteus mirabilis [17]): 16 µg/mL (≈ 35 µM); MIC (Proteus mirabilis [18]): 16 µg/mL (≈ 35 µM); MIC (Proteus mirabilis [19]): 16 µg/mL (≈ 35 µM)
CN(C)c1cc(NC(=O)CNC(C)(C)C)c(O)c2c1C[C@H]1C[C@H]3[C@H](N(C)C)C(O)=C(C(N)=O)C(=O)[C@@]3(O)C(O)=C1C2=O [TIGECYCLINE] | 0.25 (≈ 0.427 µM) | 0.5 (≈ 0.854 µM) | 0.25 (≈ 0.427 µM) | 0.5 (≈ 0.854 µM) | 1 (≈ 1.71 µM) | 0.25 (≈ 0.427 µM) | 0.5 (≈ 0.854 µM) | 0.5 (≈ 0.854 µM) | 0.5 (≈ 0.854 µM) | 0.25 (≈ 0.427 µM) | 0.5 (≈ 0.854 µM) | 0.5 (≈ 0.854 µM) | 2 (≈ 3.41 µM) | 2 (≈ 3.41 µM) | 16 (≈ 27.3 µM) | 0.12 (≈ 0.205 µM) | 0.25 (≈ 0.427 µM) | 0.5 (≈ 0.854 µM) | 0.5 (≈ 0.854 µM) | 1 (≈ 1.71 µM) | MIC (Escherichia coli [4]): 0.25 µg/mL (≈ 0.427 µM); MIC (Klebsiella pneumoniae [12]): 0.5 µg/mL (≈ 0.854 µM); MIC50 (Klebsiella pneumoniae [13]): 1 µg/mL (≈ 1.71 µM); MIC90 (Klebsiella pneumoniae [13]): 2 µg/mL (≈ 3.41 µM); MIC50 (Klebsiella pneumoniae [14]): 0.5 µg/mL (≈ 0.854 µM); MIC90 (Klebsiella pneumoniae [14]): 2 µg/mL (≈ 3.41 µM); MIC (Klebsiella pneumoniae [15]): 0.5 µg/mL (≈ 0.854 µM); MIC (Klebsiella pneumoniae [16]): 0.5 µg/mL (≈ 0.854 µM); MIC (Proteus mirabilis [17]): 2 µg/mL (≈ 3.41 µM); MIC (Proteus mirabilis [18]): 0.5 µg/mL (≈ 0.854 µM); MIC (Proteus mirabilis [19]): 2 µg/mL (≈ 3.41 µM)
NC[C@H]1O[C@H](O[C@H]2[C@H](O)[C@@H](O[C@H]3O[C@H](CO)[C@@H](O)[C@H](N)[C@H]3O)[C@H](N)C[C@@H]2N)[C@H](N)C[C@@H]1O [TOBRAMYCIN] | 16 (≈ 34.2 µM) | > 32 | 1 (≈ 2.14 µM) | 32 (≈ 68.4 µM) | > 32 | 32 (≈ 68.4 µM) | > 32 | 32 (≈ 68.4 µM) | > 32 | 32 (≈ 68.4 µM) | > 32 | 32 (≈ 68.4 µM) | > 32 | 8 (≈ 17.1 µM) | > 32 | 0.25 (≈ 0.535 µM) | 32 (≈ 68.4 µM) | > 32 | 16 (≈ 34.2 µM) | > 32 | MIC (Klebsiella pneumoniae [12]): 0.5 µg/mL (≈ 1.07 µM); MIC50 (Klebsiella pneumoniae [13]): 16 µg/mL (≈ 34.2 µM); MIC90 (Klebsiella pneumoniae [13]): > 32 µg/mL; MIC50 (Klebsiella pneumoniae [14]): 32 µg/mL (≈ 68.4 µM); MIC90 (Klebsiella pneumoniae [14]): > 32 µg/mL; MIC (Klebsiella pneumoniae [15]): 0.25 µg/mL (≈ 0.535 µM); MIC (Klebsiella pneumoniae [16]): 16 µg/mL (≈ 34.2 µM); MIC (Proteus mirabilis [17]): 0.5 µg/mL (≈ 1.07 µM); MIC (Proteus mirabilis [18]): 4 µg/mL (≈ 8.56 µM); MIC (Proteus mirabilis [19]): 4 µg/mL (≈ 8.56 µM)
